{
  "source": "ChEMBL document CHEMBL1144047",
  "about": "“Design and synthesis of diketopiperazine and acyclic analogs related to the caprazamycins and liposidomycins as potential antibacterial agents” (2008)",
  "assay_type_in_all_cases": "functional",
  "key": {"[1]": {"tested_on": "Staphylococcus aureus", "assay": "Antibacterial activity against Staphylococcus aureus Smith after 18 hrs by serial agar dilution method", "how_it_was_run": "(§1)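 MIC determined by serial agar dilution on plain Mueller–Hinton agar; read after 18 h incubation at 37 °C.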"}, "[2]": {"tested_on": "Staphylococcus aureus", "assay": "Antibacterial activity against MDR-Staphylococcus aureus MS9610 after 18 hrs by serial agar dilution method", "how_it_was_run": "(§2)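 MIC by serial agar dilution on Mueller–Hinton agar (no supplement for staphylococci); plates read after 18 h incubation at 37 °C.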"}, "[3]": {"tested_on": "Micrococcus luteus", "assay": "Antibacterial activity against Micrococcus luteus FDA16 after 18 hrs by serial agar dilution method", "how_it_was_run": "as §1"}, "[4]": {"tested_on": "Micrococcus luteus", "assay": "Antibacterial activity against Micrococcus luteus PCI1001 after 18 hrs by serial agar dilution method", "conditions": "PCI1001, 18 h", "how_it_was_run": "as §1"}, "[5]": {"tested_on": "Bacillus subtilis", "assay": "Antibacterial activity against Bacillus subtilis NRRLB-558 after 18 hrs by serial agar dilution method", "how_it_was_run": "as §1"}, "[6]": {"tested_on": "Corynebacterium bovis", "assay": "Antibacterial activity against Corynebacterium bovis 1810 after 18 hrs by serial agar dilution method", "how_it_was_run": "as §1"}, "[7]": {"tested_on": "Mycolicibacterium smegmatis", "assay": "Antibacterial activity against Mycobacterium smegmatis ATCC607 after 42 hrs by serial agar dilution method", "how_it_was_run": "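Serial agar dilution MIC using Mueller–Hinton agar containing 5% glycerol; growth read after 42 h at 37 °C.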"}, "[8]": {"tested_on": "Enterococcus faecalis", "assay": "Antibacterial activity against Enterococcus faecalis NCTC-12201 after 18 hrs by serial agar dilution method", "how_it_was_run": "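MIC by serial agar dilution on Mueller–Hinton agar supplemented with 5% sheep blood; plates incubated 18 hours at 37 °C under 5% CO₂ before reading.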"}, "[9]": {"tested_on": "Mycobacterium tuberculosis", "assay": "Antibacterial activity against Mycobacterium tuberculosis H37Rv at 6.25 ug/ml by microplate Alamar blue assay", "how_it_was_run": "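M. tuberculosis H37Rv (ATCC 27294) grown in BACTEC 12B medium; microplate Alamar blue assay; growth inhibition rate recorded at 6.25 µg/mL.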"}, "[10]": {"tested_on": "Staphylococcus aureus", "assay": "Antibacterial activity against methicillin-resistant Staphylococcus aureus 5 after 18 hrs by serial agar dilution method", "how_it_was_run": "as §2"}},
  "data": [
    {"smiles": "NC[C@H]1O[C@@H](O[C@H]([C@H]2O[C@@H](n3ccc(=O)[nH]c3=O)[C@H](O)[C@@H]2O)[C@@H]2NC(=O)[C@@H](COC(=O)c3ccc(-c4ccccc4)cc3)NC2=O)[C@H](O)[C@@H]1O", "values": [
      {"measurement": "MIC", "setting": "[1]", "value": "> 100", "unit": "µg/mL"},
      {"measurement": "MIC", "setting": "[2]", "value": "> 100", "unit": "µg/mL"},
      {"measurement": "MIC", "setting": "[3]", "value": "> 100", "unit": "µg/mL"},
      {"measurement": "MIC", "setting": "[4]", "value": "> 100", "unit": "µg/mL"},
      {"measurement": "MIC", "setting": "[5]", "value": "> 100", "unit": "µg/mL"},
      {"measurement": "MIC", "setting": "[6]", "value": "> 100", "unit": "µg/mL"},
      {"measurement": "MIC", "setting": "[7]", "value": "> 100", "unit": "µg/mL"},
      {"measurement": "MIC", "setting": "[8]", "value": "> 100", "unit": "µg/mL"},
      {"measurement": "inhibition at 6.25 µg/mL", "setting": "[9]", "value": 29, "unit": "%"}
    ]},
    {"smiles": "CCCCCCCCCCCCCCCC(=O)OC[C@H](NC(=O)[C@@H](N)[C@H](O[C@@H]1O[C@H](CN)[C@@H](O)[C@H]1O)[C@H]1O[C@@H](n2ccc(=O)[nH]c2=O)[C@H](O)[C@@H]1O)C(=O)O", "values": [
      {"measurement": "MIC", "setting": "[1]", "value": 25, "unit": "µg/mL"},
      {"measurement": "MIC", "setting": "[2]", "value": 50, "unit": "µg/mL"},
      {"measurement": "MIC", "setting": "[10]", "value": 50, "unit": "µg/mL"},
      {"measurement": "MIC", "setting": "[3]", "value": 50, "unit": "µg/mL"},
      {"measurement": "MIC", "setting": "[4]", "value": 25, "unit": "µg/mL"},
      {"measurement": "MIC", "setting": "[5]", "value": 25, "unit": "µg/mL"},
      {"measurement": "MIC", "setting": "[6]", "value": 12.5, "unit": "µg/mL"},
      {"measurement": "MIC", "setting": "[7]", "value": 100, "unit": "µg/mL"},
      {"measurement": "MIC", "setting": "[8]", "value": 50, "unit": "µg/mL"},
      {"measurement": "inhibition at 6.25 µg/mL", "setting": "[9]", "value": 51, "unit": "%"}
    ]},
    {"smiles": "NC[C@H]1O[C@@H](O[C@H]([C@H]2O[C@@H](n3ccc(=O)[nH]c3=O)[C@H](O)[C@@H]2O)[C@H](N)C(=O)N[C@H](COC(=O)c2ccc(-c3ccccc3)cc2)C(=O)O)[C@H](O)[C@@H]1O", "values": [
      {"measurement": "MIC", "setting": "[1]", "value": "> 100", "unit": "µg/mL"},
      {"measurement": "MIC", "setting": "[2]", "value": "> 100", "unit": "µg/mL"},
      {"measurement": "MIC", "setting": "[3]", "value": "> 100", "unit": "µg/mL"},
      {"measurement": "MIC", "setting": "[4]", "value": "> 100", "unit": "µg/mL"},
      {"measurement": "MIC", "setting": "[5]", "value": "> 100", "unit": "µg/mL"},
      {"measurement": "MIC", "setting": "[6]", "value": "> 100", "unit": "µg/mL"},
      {"measurement": "MIC", "setting": "[7]", "value": 100, "unit": "µg/mL"},
      {"measurement": "MIC", "setting": "[8]", "value": "> 100", "unit": "µg/mL"},
      {"measurement": "inhibition at 6.25 µg/mL", "setting": "[9]", "value": 27, "unit": "%"}
    ]},
    {"smiles": "CCCCCCCCCCCCCCCC(=O)OC[C@@H]1NC(=O)[C@H]([C@H](O[C@@H]2O[C@H](CN)[C@@H](O)[C@H]2O)[C@H]2O[C@@H](n3ccc(=O)[nH]c3=O)[C@H](O)[C@@H]2O)NC1=O", "values": [
      {"measurement": "MIC", "setting": "[1]", "value": 25, "unit": "µg/mL"},
      {"measurement": "MIC", "setting": "[2]", "value": 100, "unit": "µg/mL"},
      {"measurement": "MIC", "setting": "[10]", "value": 100, "unit": "µg/mL"},
      {"measurement": "MIC", "setting": "[3]", "value": 25, "unit": "µg/mL"},
      {"measurement": "MIC", "setting": "[4]", "value": 50, "unit": "µg/mL"},
      {"measurement": "MIC", "setting": "[5]", "value": 25, "unit": "µg/mL"},
      {"measurement": "MIC", "setting": "[6]", "value": 50, "unit": "µg/mL"},
      {"measurement": "MIC", "setting": "[7]", "value": 100, "unit": "µg/mL"},
      {"measurement": "MIC", "setting": "[8]", "value": 100, "unit": "µg/mL"},
      {"measurement": "inhibition at 6.25 µg/mL", "setting": "[9]", "value": 35, "unit": "%"}
    ]},
    {"smiles": "CCCCCCCCCCCCCCCC(=O)OC[C@@H](NC(=O)[C@@H](N)[C@H](O[C@@H]1O[C@H](CN)[C@@H](O)[C@H]1O)[C@H]1O[C@@H](n2ccc(=O)[nH]c2=O)[C@H](O)[C@@H]1O)C(=O)O", "values": [
      {"measurement": "MIC", "setting": "[1]", "value": 25, "unit": "µg/mL"},
      {"measurement": "MIC", "setting": "[2]", "value": 50, "unit": "µg/mL"},
      {"measurement": "MIC", "setting": "[10]", "value": 50, "unit": "µg/mL"},
      {"measurement": "MIC", "setting": "[3]", "value": 50, "unit": "µg/mL"},
      {"measurement": "MIC", "setting": "[4]", "value": 12.5, "unit": "µg/mL"},
      {"measurement": "MIC", "setting": "[5]", "value": 25, "unit": "µg/mL"},
      {"measurement": "MIC", "setting": "[6]", "value": 12.5, "unit": "µg/mL"},
      {"measurement": "MIC", "setting": "[7]", "value": 50, "unit": "µg/mL"},
      {"measurement": "MIC", "setting": "[8]", "value": 50, "unit": "µg/mL"},
      {"measurement": "inhibition at 6.25 µg/mL", "setting": "[9]", "value": 59, "unit": "%"}
    ]},
    {"smiles": "NC[C@H]1O[C@@H](O[C@H]([C@H]2O[C@@H](n3ccc(=O)[nH]c3=O)[C@H](O)[C@@H]2O)[C@H](N)C(=O)N[C@@H](COC(=O)c2ccc(-c3ccccc3)cc2)C(=O)O)[C@H](O)[C@@H]1O", "values": [
      {"measurement": "MIC", "setting": "[1]", "value": "> 100", "unit": "µg/mL"},
      {"measurement": "MIC", "setting": "[2]", "value": "> 100", "unit": "µg/mL"},
      {"measurement": "MIC", "setting": "[3]", "value": "> 100", "unit": "µg/mL"},
      {"measurement": "MIC", "setting": "[4]", "value": 50, "unit": "µg/mL"},
      {"measurement": "MIC", "setting": "[5]", "value": "> 100", "unit": "µg/mL"},
      {"measurement": "MIC", "setting": "[6]", "value": 100, "unit": "µg/mL"},
      {"measurement": "MIC", "setting": "[7]", "value": 100, "unit": "µg/mL"},
      {"measurement": "MIC", "setting": "[8]", "value": "> 100", "unit": "µg/mL"},
      {"measurement": "inhibition at 6.25 µg/mL", "setting": "[9]", "value": 52, "unit": "%"}
    ]},
    {"smiles": "NC[C@H]1O[C@@H](O[C@H]([C@H]2O[C@@H](n3ccc(=O)[nH]c3=O)[C@H](O)[C@@H]2O)[C@H](N)C(=O)N[C@@H](CO)C(=O)O)[C@H](O)[C@@H]1O", "values": [
      {"measurement": "MIC", "setting": "[1]", "value": "> 100", "unit": "µg/mL"},
      {"measurement": "MIC", "setting": "[2]", "value": "> 100", "unit": "µg/mL"},
      {"measurement": "MIC", "setting": "[3]", "value": "> 100", "unit": "µg/mL"},
      {"measurement": "MIC", "setting": "[4]", "value": "> 100", "unit": "µg/mL"},
      {"measurement": "MIC", "setting": "[5]", "value": "> 100", "unit": "µg/mL"},
      {"measurement": "MIC", "setting": "[6]", "value": "> 100", "unit": "µg/mL"},
      {"measurement": "MIC", "setting": "[7]", "value": 100, "unit": "µg/mL"},
      {"measurement": "MIC", "setting": "[8]", "value": "> 100", "unit": "µg/mL"}
    ]},
    {"smiles": "NC[C@H]1O[C@@H](O[C@H]([C@H]2O[C@@H](n3ccc(=O)[nH]c3=O)[C@H](O)[C@@H]2O)[C@@H]2NC(=O)[C@H](COC(=O)c3ccc(-c4ccccc4)cc3)NC2=O)[C@H](O)[C@@H]1O", "values": [
      {"measurement": "MIC", "setting": "[1]", "value": "> 100", "unit": "µg/mL"},
      {"measurement": "MIC", "setting": "[2]", "value": "> 100", "unit": "µg/mL"},
      {"measurement": "MIC", "setting": "[3]", "value": "> 100", "unit": "µg/mL"},
      {"measurement": "MIC", "setting": "[4]", "value": 100, "unit": "µg/mL"},
      {"measurement": "MIC", "setting": "[5]", "value": "> 100", "unit": "µg/mL"},
      {"measurement": "MIC", "setting": "[6]", "value": "> 100", "unit": "µg/mL"},
      {"measurement": "MIC", "setting": "[7]", "value": 100, "unit": "µg/mL"},
      {"measurement": "MIC", "setting": "[8]", "value": "> 100", "unit": "µg/mL"},
      {"measurement": "inhibition at 6.25 µg/mL", "setting": "[9]", "value": 48, "unit": "%"}
    ]}
  ]
}
